The source made the active and inactive calls. No cut-off for these calls is given here.
Molecular target: T1, Adenosine receptor A1 (Homo sapiens) (UniProt P30542)
T1 sequence (whole entry): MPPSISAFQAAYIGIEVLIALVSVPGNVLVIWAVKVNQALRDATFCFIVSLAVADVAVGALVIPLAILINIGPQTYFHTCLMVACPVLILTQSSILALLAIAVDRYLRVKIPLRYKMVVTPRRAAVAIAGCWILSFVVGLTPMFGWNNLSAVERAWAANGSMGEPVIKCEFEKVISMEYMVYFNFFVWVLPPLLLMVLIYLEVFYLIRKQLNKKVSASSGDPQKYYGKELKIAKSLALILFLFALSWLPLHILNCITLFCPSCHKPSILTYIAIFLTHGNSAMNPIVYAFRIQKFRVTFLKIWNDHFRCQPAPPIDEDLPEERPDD
Assay: Displacement of [3H]R-PIA from adenosine A1 receptor in lamb striatum membrane at 50 uM after 1 hr
Assay type: cell membranes
Details: Ovis aries, target entry is the homologue from another species
In short: (§1)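 Single-concentration screen at 50 µM ergopeptide on lamb striatal membranes (0.5 mg protein/mL), 22 °C, 50 mM Tris-HCl pH 7.4. Radioligands: [3H]SCH 23390 1.2 nM (D1), [3H]YM 09151-2 0.9 nM (D2), [3H]R-PIA 2.2 nM (A1, with MgCl2 and ADA), [3H]CGS 21680 20.1 nM (A2A, with MgCl2 and ADA). Specific binding displaced, after filtration and scintillation counting.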

SMILES | Activity
CC(C)[C@H](NC(=O)[C@H](Cc1ccc([N+](=O)[O-])cc1)NC(=O)[C@@H]1C=C2c3cccc4[nH]cc(c34)C[C@H]2N(C)C1)C(=O)N1c2ccccc2C[C@H]1C(N)=O | < 40%
CC(C)[C@H](NC(=O)[C@H]1C=C2c3cccc4[nH]cc(c34)C[C@H]2N(C)C1)C(=O)N[C@@H](Cc1ccc([N+](=O)[O-])cc1)C(=O)N1CCC[C@H]1C(N)=O | < 40%

Molecular target: T2, Adenosine receptor A2a (Homo sapiens, UniProt P29274)
T2 sequence (P29274 whole entry): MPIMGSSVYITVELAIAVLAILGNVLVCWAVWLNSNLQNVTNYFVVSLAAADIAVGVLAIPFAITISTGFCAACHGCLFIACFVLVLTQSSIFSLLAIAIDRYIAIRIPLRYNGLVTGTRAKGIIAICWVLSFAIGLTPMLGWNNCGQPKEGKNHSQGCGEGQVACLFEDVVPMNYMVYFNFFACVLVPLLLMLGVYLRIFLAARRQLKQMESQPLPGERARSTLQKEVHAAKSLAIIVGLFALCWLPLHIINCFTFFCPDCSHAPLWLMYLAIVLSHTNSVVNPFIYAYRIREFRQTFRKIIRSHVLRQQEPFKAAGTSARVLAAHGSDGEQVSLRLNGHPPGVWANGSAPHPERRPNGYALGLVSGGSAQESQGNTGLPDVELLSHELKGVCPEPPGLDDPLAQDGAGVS
Assay: Agonist activity at adenosine A2A receptor in SH-SY5Y cells assessed as CGS-induced intracellular cAMP production at 50 uM
Assay type: functional, cell-based
Details: not given
In short: (§2)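 SH-SY5Y neuroblastoma cells, endogenous A2AR, stably carrying human D2LR. Serum-starved 12-16 h, in HBSS with 50 µM zardaverine for 10 min, then 50 µM ergopeptide, alone or with the A2AR agonist CGS. 35 min total incubation. cAMP by competitive enzyme immunoassay. Three to six determinations, Student's t test.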

SMILES | Activity
CC(C)[C@H](NC(=O)[C@H](Cc1ccc([N+](=O)[O-])cc1)NC(=O)[C@@H]1C=C2c3cccc4[nH]cc(c34)C[C@H]2N(C)C1)C(=O)N1c2ccccc2C[C@H]1C(N)=O | inactive
CC(C)[C@H](NC(=O)[C@H]1C=C2c3cccc4[nH]cc(c34)C[C@H]2N(C)C1)C(=O)N[C@@H](Cc1ccc([N+](=O)[O-])cc1)C(=O)N1CCC[C@H]1C(N)=O | inactive

Molecular target: D(2) dopamine receptor (Homo sapiens) (UniProt P14416)
Sequence (P14416 whole entry): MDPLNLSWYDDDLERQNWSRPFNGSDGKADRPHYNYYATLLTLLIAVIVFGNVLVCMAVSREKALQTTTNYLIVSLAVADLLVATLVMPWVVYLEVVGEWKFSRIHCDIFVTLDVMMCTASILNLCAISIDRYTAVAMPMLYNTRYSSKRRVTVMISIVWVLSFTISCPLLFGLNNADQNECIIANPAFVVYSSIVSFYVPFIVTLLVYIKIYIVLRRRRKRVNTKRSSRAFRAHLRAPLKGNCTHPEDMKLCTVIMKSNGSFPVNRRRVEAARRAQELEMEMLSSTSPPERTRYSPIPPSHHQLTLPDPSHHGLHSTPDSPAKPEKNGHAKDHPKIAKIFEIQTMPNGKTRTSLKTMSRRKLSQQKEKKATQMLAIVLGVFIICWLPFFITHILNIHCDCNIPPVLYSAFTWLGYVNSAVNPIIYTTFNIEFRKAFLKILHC
Assay: Agonist activity at dopamine D2 receptor in SH-SY5Y cells assessed as inhibition of forskolin-activated intracellular cAMP production at 50 uM
Assay type: functional, cell-based
Details: not given
In short: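 SH-SY5Y cells expressing human D2LR, preincubated 5-10 min at 22 °C with 5 µM ZM to block A2AR. Then 50 µM zardaverine, 10 µM forskolin, and 50 µM ergopeptide, with or without 150 nM quinpirole or 50 µM raclopride. 35 min total. cAMP by enzyme immunoassay. Three to six determinations, t test.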

SMILES | Activity
CC(C)[C@H](NC(=O)[C@H](Cc1ccc([N+](=O)[O-])cc1)NC(=O)[C@@H]1C=C2c3cccc4[nH]cc(c34)C[C@H]2N(C)C1)C(=O)N1c2ccccc2C[C@H]1C(N)=O | Active
CC(C)[C@H](NC(=O)[C@H]1C=C2c3cccc4[nH]cc(c34)C[C@H]2N(C)C1)C(=O)N[C@@H](Cc1ccc([N+](=O)[O-])cc1)C(=O)N1CCC[C@H]1C(N)=O | Active

Molecular target: D(1A) dopamine receptor (Homo sapiens) (UniProt P21728)
Sequence (P21728 whole entry): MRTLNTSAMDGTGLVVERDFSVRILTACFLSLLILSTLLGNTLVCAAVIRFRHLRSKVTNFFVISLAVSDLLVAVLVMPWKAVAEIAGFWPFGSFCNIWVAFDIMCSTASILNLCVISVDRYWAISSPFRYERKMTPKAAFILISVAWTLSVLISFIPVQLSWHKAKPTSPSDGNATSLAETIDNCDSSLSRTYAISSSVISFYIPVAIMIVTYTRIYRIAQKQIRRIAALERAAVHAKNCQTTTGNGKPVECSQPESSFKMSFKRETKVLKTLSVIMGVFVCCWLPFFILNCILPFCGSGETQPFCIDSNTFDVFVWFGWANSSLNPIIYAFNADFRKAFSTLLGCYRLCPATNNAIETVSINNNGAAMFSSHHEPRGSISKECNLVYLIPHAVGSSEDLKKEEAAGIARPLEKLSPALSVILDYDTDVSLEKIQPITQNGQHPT
Assay: Displacement of [3H]SCH 23390 from dopamine D1 receptor in lamb striatum membrane at 50 uM after 1 hr
Assay type: cell membranes
Details: Ovis aries, target entry is the homologue from another species
In short: as §1

SMILES | Activity
CC(C)[C@H](NC(=O)[C@H](Cc1ccc([N+](=O)[O-])cc1)NC(=O)[C@@H]1C=C2c3cccc4[nH]cc(c34)C[C@H]2N(C)C1)C(=O)N1c2ccccc2C[C@H]1C(N)=O | < 40%
CC(C)[C@H](NC(=O)[C@H]1C=C2c3cccc4[nH]cc(c34)C[C@H]2N(C)C1)C(=O)N[C@@H](Cc1ccc([N+](=O)[O-])cc1)C(=O)N1CCC[C@H]1C(N)=O | < 40%

Molecular target: T2, Adenosine receptor A2a
Assay: Displacement of [3H]CGS 21680 from adenosine A2A receptor in lamb striatum membrane at 50 uM after 2 hrs
Assay type: cell membranes
Details: Ovis aries, target entry is the homologue from another species
In short: as §1

SMILES | Activity
CC(C)[C@H](NC(=O)[C@H](Cc1ccc([N+](=O)[O-])cc1)NC(=O)[C@@H]1C=C2c3cccc4[nH]cc(c34)C[C@H]2N(C)C1)C(=O)N1c2ccccc2C[C@H]1C(N)=O | < 40%
CC(C)[C@H](NC(=O)[C@H]1C=C2c3cccc4[nH]cc(c34)C[C@H]2N(C)C1)C(=O)N[C@@H](Cc1ccc([N+](=O)[O-])cc1)C(=O)N1CCC[C@H]1C(N)=O | < 40%

Molecular target: D(2) dopamine receptor (Homo sapiens) (UniProt P14416)
Assay: Displacement of [3H]YM 09151-2 from dopamine D2 receptor in lamb striatum membrane at 50 uM after 2 hrs
Assay type: cell membranes
Details: Ovis aries, target entry is the homologue from another species
In short: as §1

SMILES | Activity
CC(C)[C@H](NC(=O)[C@H](Cc1ccc([N+](=O)[O-])cc1)NC(=O)[C@@H]1C=C2c3cccc4[nH]cc(c34)C[C@H]2N(C)C1)C(=O)N1c2ccccc2C[C@H]1C(N)=O | < 40%
CC(C)[C@H](NC(=O)[C@H]1C=C2c3cccc4[nH]cc(c34)C[C@H]2N(C)C1)C(=O)N[C@@H](Cc1ccc([N+](=O)[O-])cc1)C(=O)N1CCC[C@H]1C(N)=O | < 40%

Molecular target: D(1A) dopamine receptor (Homo sapiens) (UniProt P21728)
Assay: Antagonist activity at dopamine D1 receptor transfected in mouse L(tk-) cells assessed as inhibition of SKF-induced stimulation of forskolin-induced cAMP levels
Assay type: functional, cell-based
Details: not given
In short: (§3)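 Mouse Ltk- fibroblasts cotransfected with human A1R and D1R, serum-starved 12-16 h. In HBSS with 50 µM zardaverine, then 50 µM ergopeptide, with or without 20 nM SKF or 50 µM SCH. 35 min total incubation. cAMP by competitive enzyme immunoassay. Three to six determinations, t test.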

SMILES | Activity
CC(C)[C@H](NC(=O)[C@H](Cc1ccc([N+](=O)[O-])cc1)NC(=O)[C@@H]1C=C2c3cccc4[nH]cc(c34)C[C@H]2N(C)C1)C(=O)N1c2ccccc2C[C@H]1C(N)=O | inactive
CC(C)[C@H](NC(=O)[C@H]1C=C2c3cccc4[nH]cc(c34)C[C@H]2N(C)C1)C(=O)N[C@@H](Cc1ccc([N+](=O)[O-])cc1)C(=O)N1CCC[C@H]1C(N)=O | inactive

Molecular target: T1, Adenosine receptor A1 (Homo sapiens)
Assay: Agonist activity at adenosine A1 receptor transfected in mouse L(tk-) cells assessed as decrease in forskolin-induced cAMP levels
Assay type: functional, cell-based
Details: not given
In short: (§4)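 Mouse Ltk- fibroblasts cotransfected with human A1R and D1R, preincubated 5-10 min at 22 °C with 50 µM SCH to block D1R. Then 50 µM zardaverine, 10 µM forskolin, and 50 µM ergopeptide, with or without 20 nM R-PIA or 50 µM DPCPX. 35 min total. cAMP by enzyme immunoassay. Three to six determinations.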

SMILES | Activity
CC(C)[C@H](NC(=O)[C@H](Cc1ccc([N+](=O)[O-])cc1)NC(=O)[C@@H]1C=C2c3cccc4[nH]cc(c34)C[C@H]2N(C)C1)C(=O)N1c2ccccc2C[C@H]1C(N)=O | inactive
CC(C)[C@H](NC(=O)[C@H]1C=C2c3cccc4[nH]cc(c34)C[C@H]2N(C)C1)C(=O)N[C@@H](Cc1ccc([N+](=O)[O-])cc1)C(=O)N1CCC[C@H]1C(N)=O | inactive

Molecular target: T2, Adenosine receptor A2a
Assay: Antagonist activity at adenosine A2A receptor in SH-SY5Y cells assessed as CGS-induced intracellular cAMP production at 50 uM
Assay type: functional, cell-based
Details: not given
In short: as §2

SMILES | Activity
CC(C)[C@H](NC(=O)[C@H]1C=C2c3cccc4[nH]cc(c34)C[C@H]2N(C)C1)C(=O)N[C@@H](Cc1ccc([N+](=O)[O-])cc1)C(=O)N1CCC[C@H]1C(N)=O | Active

Molecular target: D(1A) dopamine receptor (Homo sapiens) (UniProt P21728)
Assay: Agonist activity at dopamine D1 receptor transfected in mouse L(tk-) cells assessed as stimulation of cAMP levels
Assay type: functional, cell-based
Details: not given
In short: as §3

SMILES | Activity
CC(C)[C@H](NC(=O)[C@H](Cc1ccc([N+](=O)[O-])cc1)NC(=O)[C@@H]1C=C2c3cccc4[nH]cc(c34)C[C@H]2N(C)C1)C(=O)N1c2ccccc2C[C@H]1C(N)=O | Active
CC(C)[C@H](NC(=O)[C@H]1C=C2c3cccc4[nH]cc(c34)C[C@H]2N(C)C1)C(=O)N[C@@H](Cc1ccc([N+](=O)[O-])cc1)C(=O)N1CCC[C@H]1C(N)=O | Active

Molecular target: T1, Adenosine receptor A1 (Homo sapiens)
Assay: Antagonist activity at adenosine A1 receptor transfected in mouse L(tk-) cells assessed as inhibition of R-PIA-induced decrease in forskolin-induced cAMP levels
Assay type: functional, cell-based
Details: not given
In short: as §4

SMILES | Activity
CC(C)[C@H](NC(=O)[C@H](Cc1ccc([N+](=O)[O-])cc1)NC(=O)[C@@H]1C=C2c3cccc4[nH]cc(c34)C[C@H]2N(C)C1)C(=O)N1c2ccccc2C[C@H]1C(N)=O | Active
CC(C)[C@H](NC(=O)[C@H]1C=C2c3cccc4[nH]cc(c34)C[C@H]2N(C)C1)C(=O)N[C@@H](Cc1ccc([N+](=O)[O-])cc1)C(=O)N1CCC[C@H]1C(N)=O | Active

— ChEMBL document CHEMBL1145382, “Novel ergopeptides as dual ligands for adenosine and dopamine receptors” (J Med Chem, 2007)
